We go through eleven compounds from ChEMBL document CHEMBL1142703, “Novel ligands for the chemokine receptor-3 (CCR3): a receptor-modeling study based on 5D-QSAR” (J Med Chem, 2005).

Usually Ki stands for the equilibrium dissociation constant of an inhibitor or competing ligand from its target. High values mean weaker binding, low ones tighter binding.

The target of the experiment is T1, C-C chemokine receptor type 3 (Homo sapiens, UniProt P51677).
T1 sequence (P51677 whole entry): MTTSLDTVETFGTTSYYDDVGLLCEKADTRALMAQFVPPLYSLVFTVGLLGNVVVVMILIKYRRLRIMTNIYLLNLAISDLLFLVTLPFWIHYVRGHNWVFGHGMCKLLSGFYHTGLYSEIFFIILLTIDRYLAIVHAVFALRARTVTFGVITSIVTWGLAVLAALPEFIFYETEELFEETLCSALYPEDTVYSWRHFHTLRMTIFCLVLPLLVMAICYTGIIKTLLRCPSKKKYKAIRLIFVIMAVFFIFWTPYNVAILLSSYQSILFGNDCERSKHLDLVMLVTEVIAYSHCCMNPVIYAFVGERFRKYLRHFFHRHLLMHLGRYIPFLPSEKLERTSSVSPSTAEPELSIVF
Description: Inhibition of [125I]eotaxin-1 binding to human chemokine receptor (hCCR3-C1). The essentials: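 K562 leukemia myelogenic blast cells transfected with human CCR3 (hCCR3-C1). Binding of the radioligand 125I-eotaxin-1 was measured in a scintillation proximity format. Controls: specific binding with no displacer added, and nonspecific binding with unlabeled eotaxin or test compound added. Bound radioactivity was counted by scintillation. Ki was obtained by iterative fitting of the data to a law-of-mass-action model.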
Take `CN1CCN(C(CNC(=O)Nc2cc(Cl)cc(Cl)c2)c2ccc(C(F)(F)F)cc2)CC1` (stereo unspecified): affinity was put at a Ki of 5.18 µM.

Consider `CN1CCN(C(CNC(=O)Nc2cc(Cl)cc(Cl)c2)c2ccc(N(C)C)cc2)CC1` (stereo unspecified), for which the inhibition constant Ki worked out at 3.81 µM. Consider `COc1ccccc1C(CNC(=O)Nc1ccc(F)cc1)N1CCN(C2CCCCC2)CC1` (stereo unspecified), for which the Ki was found to be 5.38 µM. Turning to `Cc1ccc(NC(=O)NCC(c2ccccc2)N2CCN(c3ccccc3)CC2)cc1` (stereo unspecified), the Ki was determined as 8.02 µM.

`O=C(NCC(c1ccccc1)N1CCN(c2ccccc2)CC1)Nc1ccc(F)cc1` (stereo unspecified) displayed a Ki of 5.55 µM. On to `Cc1ccc(NC(=O)NCC(c2ccc(C(F)(F)F)cc2)N2CCN(C)CC2)cc1` (stereo unspecified), for which the Ki was 10.7 µM. Then `CC(C)(C)c1ccc(C(CNC(=O)Cc2ccc(C(F)(F)F)cc2)N2CCN(C3CCCCC3)CC2)cc1` (stereo unspecified), with 10.3 µM; and `CC(C)(C)c1ccc(C(CNC(=O)Cc2ccccc2)N2CCN(c3ccccc3)CC2)cc1` (stereo unspecified), with 11.2 µM. The result for `CN1CCN(C(CNCCc2ccc(C(F)(F)F)cc2)c2ccccc2)CC1` (stereo unspecified) reads 8.97 µM. The compound `COc1ccc(NC(=O)NCC(c2ccccc2)N2CCN(C3CCCCC3)CC2)cc1` (stereo unspecified) had a Ki of 9.83 µM. Then `Cc1ccc(CCNCC(c2ccccc2)N2CCN(C)CC2)cc1` (stereo unspecified), with 11.6 µM.
